Screening results: PubChem, several laboratories
A1 inh: inhibitors of the anti-apoptotic protein A1, read as caspase activation; hit rate 0.066% among 330,000; MEF A1-2A-BIM cells, Caspase-Glo 3/7 luminescence, 3 h; percent of clofoctol response, vehicle zero; caspase activation, % (concentration not given with the values);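 active means over half of replicate activation scores above 10%, or exactly half above 10 with the replicate mean above 10; inconclusive means replicate mean below 10 yet half the replicates above 10; inactive means over half of replicates below 10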
TAG inh: triacylglycerol accumulation inhibition | hit rate 0.66% among 230,000 | inhibition, % at 12.5 µM | H9c2 cells, Nile Red lipid (TAG) fluorescence; cells loaded with 200 µM oleic acid;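 active means pattern-corrected inhibition of lipid staining of at least 50% with the nuclear-stain viability signal not falling by more than 50%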;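 further: 0% = DMSO wells and 100% = triacsin C control wells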
T cruzi repl: blocks replication of Trypanosoma cruzi. AID 1885. T. cruzi beta-gal in NIH3T3, luminescence, 90 h. hit rate 1.4% among 300,000. inhibition, % (no concentration beside the values);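 active means mean inhibition across valid replicates above about 55%, limit read from the data; inconclusive means mean below that limit but half or more replicates reach it; inactive means mean below it, under half of replicates reach it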;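 further: signal also drops with host cell toxicity which is not excluded here; 0% = plate median of DMSO wells and 100% = zero luminescence signal; higher percent means less beta-gal luminescence so fewer parasites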
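Assay system: NIH/3T3 host cells with β-galactosidase reporter T. cruzi; input: 5,000 host fibroblasts per well; compound: single 50 nL compound addition per well in DMSO; timing: ≥90 h infection period, 3 h prior cell attachment; measured by: GalScreen β-gal luminescence, detergent lysis, 60 min; evaluation: percent inhibition of parasite-derived β-gal signal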
CSC inhib: cancer stem cell inhibition; cancer stem cell-like cells viability, luminescence; inhibition, % at 7.5 µM; hit rate 1.1% among 300,000; in the data active means inhibition above about 75%; inconclusive means no clear call, values can overlap the other calls; tested in HMLE shEcad cells
Calb FLC: C. albicans growth modulation with fluconazole | C. albicans CaCi-2 + fluconazole, Alamar Blue growth, 48 h | growth inhibition, % (no concentration beside the values) | hit rate 0.57% among 300,000 | AID 1979;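 active means growth inhibition above about 58% in most replicates, limit read from the data, passing the limit was not always enough; inconclusive means exactly half the replicates above a set limit; inactive means most replicates below a set limit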;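 further: all wells also contain fluconazole at 8 µg/ml as a sub-toxic cotreatment; 0% = median of DMSO wells and 100% = median of geldanamycin control wells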
Beta apoptosis: blocks beta cell apoptosis; INS-1E cytokine-induced death, ATP luminescence, 48 h; percent of positive-control rescue, neutral wells zero; protection from apoptosis, % (test concentration not listed); hit rate 0.8% among 300,000;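 active means Every replicate reaches about 75%, or at least half do and their mean reaches it too, limit read from the data; inconclusive means At least half of replicates reach the limit but their mean does not; inactive means Under half of replicates reach the limit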;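 further: 0% = cytokine-treated negative control wells and 100% = positive control rescue; higher means more ATP so stronger rescue from cytokine killing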
Starred values were filed as active, the others as inactive. Shown are actives, neighbours in structure and some others; about 3.1% of the full set was active somewhere.

What do the screens show for `CCSc1nsc(NC(=O)Nc2ccccc2F)n1`?
A1 inh: -5; TAG inh: -5; T cruzi repl: -1; CSC inhib: 7; Calb FLC: -3; Beta apoptosis: 19

How did CCOC(=O)c1sc(=S)n(-c2ccccc2Cl)c1C do in these assays?
A1 inh: -1; TAG inh: 15; CSC inhib: 7; Calb FLC: 25; Beta apoptosis: -3

Results for N#Cc1ccc(Nc2nc(-c3ccc(O)cc3O)cs2)cc1C(F)(F)F ?
A1 inh: -1; TAG inh: -5; CSC inhib: 85*; Beta apoptosis: 8

Results for CCN(CC)CCCNC(=O)c1cc(-c2ccccc2)c(N2CCCCC2)s1 ?
A1 inh: 1; T cruzi repl: 28; CSC inhib: 83*; Calb FLC: 17; Beta apoptosis: 20

Results for Clc1cc2cccnc2c2ncccc12 ?
A1 inh: 0; TAG inh: -1; CSC inhib: 121*; Beta apoptosis: 87*

What do the screens show for `CN(Cc1cccnc1)C(=O)c1ccc(Cl)c(NS(=O)(=O)c2ccc(F)cc2)c1`?
TAG inh: -1

Results for O=C(COc1ncnc2cc([N+](=O)[O-])ccc12)NCCc1ccc(Cl)cc1 ?
A1 inh: 0; TAG inh: 11; T cruzi repl: 56*; CSC inhib: -1; Calb FLC: 29; Beta apoptosis: 1

Results for O=C(NC(=S)Nc1ccc(CN2CCCCC2)cc1)c1cccc(OCc2ccccc2)c1 ?
A1 inh: -1; TAG inh: 22; T cruzi repl: 73*; Calb FLC: 30

Results for O=C(CCc1ccccc1)Nc1ccnn1C1CCN(C/C=C/c2ccccc2)CC1 ?
A1 inh: 0; T cruzi repl: 10; CSC inhib: 18; Calb FLC: -3; Beta apoptosis: -4

What do the screens show for `Cc1ccc2[nH]c(C(=O)N/N=C/c3ccccc3C(=O)O)c(-c3ccccc3)c2c1`?
A1 inh: 1; T cruzi repl: -2; Calb FLC: 19

How did NC(=O)c1ccc2c(=O)c(O)c(-c3cc(Cl)c(N)c(Cl)c3)[nH]c2c1 do in these assays?
A1 inh: 0; TAG inh: -2; T cruzi repl: -15; CSC inhib: -10; Calb FLC: -9; Beta apoptosis: -4

What do the screens show for `CCCn1nc([N+](=O)[O-])c(C(C#N)c2nc3ccccc3o2)c(Cl)c1=O` (stereo not given)?
A1 inh: 0; T cruzi repl: -16; CSC inhib: 79*; Calb FLC: 22; Beta apoptosis: 0

How did COc1ccc(C(=O)N(C)Cc2cnn(Cc3ccccc3)c2)cc1S(=O)(=O)N1CCOCC1 do in these assays?
A1 inh: 0; TAG inh: 35; CSC inhib: 45; Beta apoptosis: 14

What do the screens show for `COc1ccccc1/C=N\NC(=O)c1c(C)nc2ccc(Cl)cn12`?
A1 inh: -1; TAG inh: 1; T cruzi repl: 2; CSC inhib: -8; Calb FLC: -28; Beta apoptosis: -5

Results for O=[N+]([O-])c1ccc(O)c2ncccc12 ?
A1 inh: -1; TAG inh: 9; T cruzi repl: 74*; CSC inhib: 82*; Calb FLC: 99*; Beta apoptosis: 97*

How did O=c1cc(-c2ccccc2)[nH]n1-c1nc2ccccc2[nH]1 do in these assays?
A1 inh: -10; TAG inh: 8; T cruzi repl: -17; CSC inhib: 112*; Calb FLC: -2; Beta apoptosis: 34

How did CN(C)CCN=Cc1c(O)n(Cc2ccccc2)c(=O)c2ccccc12 do in these assays?
A1 inh: 0; TAG inh: 2; T cruzi repl: 29; CSC inhib: -3; Calb FLC: -14; Beta apoptosis: 6

Results for COc1ccc(C(CNS(=O)(=O)c2cccc(F)c2)N2CCCC2)cc1 (stereo not given) ?
A1 inh: -2; TAG inh: -3; CSC inhib: 1; Beta apoptosis: -5

What do the screens show for `C[C@H](CO)N1C[C@H](C)[C@@H](CN(C)S(=O)(=O)c2cn(C)cn2)Oc2c(NS(=O)(=O)c3ccc(F)cc3)cccc2C1=O`?
A1 inh: 0; TAG inh: -18; Beta apoptosis: -14

How did Cc1ccc(NC(=O)C2CCN(c3cnccn3)CC2)cc1C do in these assays?
A1 inh: 0; TAG inh: 2; T cruzi repl: 64*; CSC inhib: 6; Calb FLC: 5; Beta apoptosis: -1

What do the screens show for `CCOC(=O)C1CCCN(C(=O)c2cccc(S(=O)(=O)N(C)c3ccc(C)cc3)c2)C1` (stereo not given)?
A1 inh: 0; TAG inh: -9; Beta apoptosis: 4

Results for O=C(NCCN1CCCC1)c1ccccc1Cl ?
A1 inh: -1; T cruzi repl: 2; CSC inhib: -2; Calb FLC: 2; Beta apoptosis: -1

How did Cc1cc(C)c2nc(NNC(=O)c3ccc(S(=O)(=O)N4CC(C)CC(C)C4)cc3)sc2c1 (stereo not given) do in these assays?
A1 inh: 0; TAG inh: -10; T cruzi repl: 62*; CSC inhib: 118*; Calb FLC: 2; Beta apoptosis: 106*

How did CCN1C[C@@H]2[C@@H]3C(=O)N(Cc4ccccc4)C(=O)[C@@H]3[C@](C)(C(=O)OC)N2C1=NC do in these assays?
TAG inh: -6

What do the screens show for `O=C(Cn1c(=O)oc2ccc(Cl)cc21)Nc1ccon1`?
A1 inh: -3; T cruzi repl: 2; CSC inhib: -23; Calb FLC: -1; Beta apoptosis: -4

What do the screens show for `CCCCCc1cc(=O)oc2c(C(CCN3CCCCC3)c3ccc(OC)cc3)c(OC)cc(OC)c12` (stereo not given)?
A1 inh: 3; TAG inh: 111*; T cruzi repl: 42; CSC inhib: 97*; Calb FLC: 11; Beta apoptosis: 47

What do the screens show for `C/C(N)=C(/C#N)C(=O)CSc1cc(C)c2cc(C)cc(C)c2n1`?
A1 inh: 1; TAG inh: -26; T cruzi repl: 62*; CSC inhib: 22; Calb FLC: -21; Beta apoptosis: -4

How did NCC(O)COCCC12CC3CC(CC(C3)C1)C2 (stereo not given) do in these assays?
A1 inh: 1; TAG inh: 27; T cruzi repl: -8; CSC inhib: -13; Calb FLC: -32; Beta apoptosis: -2

Results for CCOC(=O)c1cc(-c2csc(N/N=C/c3ccccc3Cl)n2)on1 ?
A1 inh: 1; TAG inh: 9; CSC inhib: 5; Calb FLC: 26

How did O=[N+]([O-])c1cc(F)c2cccnc2c1O do in these assays?
A1 inh: -1; T cruzi repl: -45; CSC inhib: 15; Calb FLC: 61; Beta apoptosis: 0

How did CSc1cccc(Nc2ccc(S(=O)(=O)N3CCOCC3)cc2[N+](=O)[O-])c1 do in these assays?
A1 inh: 1; TAG inh: -10; Beta apoptosis: 20
